From ChEMBL document CHEMBL4033799, “Stable and Long-Lasting, Novel Bicyclic Peptide Plasma Kallikrein Inhibitors for the Treatment of Diabetic Macular Edema” (J Med Chem, 2018)

Assays:
Rattus norvegicus [1] = test: Toxicity in rat at 125 ug administered as systemic dose; conditions: in vivo
Rattus norvegicus [2] = test: Antiinflammatory activity in Sprague-Dawley rat assessed as inhibition carrageenan-induced paw edema at 30 mg/kg, ip pretreated for 15 mins followed by carrageenan challenge measured at 4 hrs post carrageenan challenge; type: functional
Summary of the method: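 Male Sprague-Dawley rats received peptide IP (30, 10 or 3 mg/kg), or indomethacin IP at 5 mg/kg, 15 min before subplantar carrageenan. Paw volume was followed over time against a vehicle group.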

With `CC(=O)N[C@H]1CSCc2cc3cc(c2)CSC[C@H](NC(=O)[C@H](CCCCNC(=N)N)NC(=O)[C@H](Cc2ccc(O)cc2)NC(=O)[C@@H]2CCN2C(=O)[C@H](Cc2ccccc2)NC(=O)[C@H](CO)NC1=O)C(=O)N[C@@H](C)CN[C@@H](Cc1cnc[nH]1)C(=O)N[C@@H](CCC(N)=O)C(=O)N[C@@H](CC(=O)O)C(=O)N[C@@H](CC(C)C)C(=O)N[C@H](C(=O)O)CSC3` the Activity (Rattus norvegicus [1]) was “Non-Toxic”.

`CC(=O)N[C@H]1CSCc2cc3cc(c2)CSC[C@H](C(=O)N[C@@H](C)C(=O)N(C)CC(=O)N(C)CC(=O)N(C)CC(=O)N[C@H](CCCNC(=N)N)C(=O)N[C@H](CCCNC(=N)N)C(=O)O)NC(=O)[C@H](CC(C)C)NC(=O)[C@@H]2CCCN2C(=O)[C@H](C)NC(=O)[C@H](CC(=O)O)NC(=O)[C@H](Cc2c[nH]c4ccccc24)NC(=O)[C@@H]2CCCN2C(=O)[C@H](CSC3)NC(=O)[C@H](Cc2c[nH]c3ccccc23)NC(=O)[C@@H]2CCCN2C(=O)[C@H](CC(N)=O)NC(=O)[C@H](Cc2c[nH]c3ccccc23)NC(=O)[C@H]([C@@H](C)O)NC(=O)[C@H](CC(N)=O)NC1=O` gave an inhibition in vivo at 30 mg/kg (Rattus norvegicus [2]) of 60%.
